Entries after “also recorded” stand apart in the source; their conditions may differ. Where two headings read alike, the source gives them in different places. Marks after values point to notes of the source that are not given here.
Tests used:
[1] = system: HT22 cells; test: Oxidative glutamate toxicity; format: cell-based
In short: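 HT22 cells (DMEM, 10% FCS) were given the test compound, then 5 mM glutamate 30 min later to deplete GSH. Cell survival was measured 24 h after glutamate. Experiments were repeated at least three times in triplicate, shown as mean ± SD, and analysed by ANOVA with Bonferroni's test (P<0.05).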

[2] = system: free radical-induced peroxidation; details: in vitro; cited from earlier work
[3] = rat, in vivo; cited from earlier work
[4] = system: HT22 hippocampal neurons; test: In vitro ischemia assay; format: cell-based
In short: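 HT22 cells were grown in DMEM with 10% FCS and seeded at 5×10^3 cells/well. Next day they were switched to DMEM with 7.5% DFCS and given 20 μM iodoacetic acid ± test compound for 2 h, then fresh IAA-free medium with compound for 20 h. MTT (5 μg/ml) ran 4 h at 37°C, was solubilised in 50% DMF/20% SDS pH 4.7, and A570 was read next day. Runs were done ≥3 times in triplicate; ANOVA/Bonferroni.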

[5] = system: rat intraluminal suture stroke model; details: cited from earlier work
[6] = system: Salmonella typhimurium TA100; test: Ames genotoxicity test, TA100; format: cell-based
[7] = rat, microsomes
[8] = system: H4IIE rat hepatoma cell line; test: CeeTox analysis, cellular toxicity panel; format: cell-based
[9] = microsomes
[10] = dog, microsomes
[11] = system: HT22 hippocampal cells; test: HT22 neuroprotection, IAA or oxidative glutamate toxicity assays stated together; format: cell-based; details: read-out: EC50, neuroprotection, either IAA or oxidative glutamate toxicity assay
[12] = human, microsomes
[13] = system: P-glycoprotein (PgP); test: P-glycoprotein; format: cell-based, rat; details: 50 μM
In short: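 H4IIE cells were exposed to the test compound at a single concentration (50 μM), with and without the PgP inhibitor cyclosporin A. Toxicity was measured by MTT assay and expressed as % control for each condition. The % difference was taken as the PgP interaction measure. The compound came from a DMSO stock, with a DMSO control, in a blinded contract CeeTox study.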

[14] = Metabolic stability in human and animal liver microsomes, stated across species; format: in vitro ADME, dog, rat, mouse
[15] = system: HT22 cells; test: HT22 cell ATP content in the in vitro ischemia assay; format: cell-based; details: 20 μM IAA; highest dose tested (10 μM)
[16] = system: Salmonella typhimurium TA989; test: Ames genotoxicity test, TA989; format: cell-based
[17] = oxidative glutamate toxicity assay

Molecule: Stilbazulenyl nitrone [STAZN]
- concentration at which significance was first achieved ([1]; 5 mM glutamate, HT22 cells): 5 µM
- increase in survival [1, 17]: 416%
- maximal level of protection, of total cell survival [1, 17]: ~52%
- potency relative to NXY-059 at inhibiting free radical-induced peroxidation [2]: 300 times
- circulating half-life t1/2, first phase of biexponential decline in blood levels [3]: 28 min
- increase in survival ([4]; IAA assay): 621%
- maximal level of protection, of total cell survival ([4]; IAA assay): approximately 60%
- EC50 ([4]; read-out: EC50, neuroprotection in the IAA assay, estimated, 20 μM IAA, HT22 cells): ~1 µM
- effect on behavior [5]: improved behavior measured up to 30 days following ischemia
- effect on infarct volume [5]: reduced infarct volume in a dose- and time-dependent manner
- neuroprotective doses, times lower than NXY-059 [5]: 300–600 times
- Mean no. of positive wells ([6]; TA100+S9, .001963 mg/ml): 7.33
- Mean no. of positive wells ([6]; TA100+S9, .003906 mg/ml): 6.33
- Mean no. of positive wells ([6]; TA100+S9, .007813 mg/ml): 6.67
- Mean no. of positive wells ([6]; TA100+S9, .015625 mg/ml): 6.33
- Mean no. of positive wells ([6]; TA100+S9, .03125 mg/ml): 10.67
- Mean no. of positive wells ([6]; TA100+S9, .0625 mg/ml): 8.67
- mutagenicity (Ames test outcome) ([6]; TA100, with or without S9, up to 0.0625 mg/ml (0.106 mM)): lack of mutagenicity; also recorded: not mutagenic
- Mean no. of positive wells ([6]; TA100−S9, .001963 mg/ml): 5.00
- Mean no. of positive wells ([6]; TA100−S9, .003906 mg/ml): 3.67
- Mean no. of positive wells ([6]; TA100−S9, .007813 mg/ml): 6.33
- Mean no. of positive wells ([6]; TA100−S9, .015625 mg/ml): 7.33
- Mean no. of positive wells ([6]; TA100−S9, .03125 mg/ml): 5.00
- Mean no. of positive wells ([6]; TA100−S9, .0625 mg/ml): 5.67
- Half-life t1/2 [7]: > 60 min
- Half-life t1/2, calculated value in parentheses [7]: 95 min
- Percent remaining of initial compound ([7]; 10 min): 82.4%
- Percent remaining of initial compound ([7]; 20 min): 76.6%
- Percent remaining of initial compound ([7]; 0.5 h): 80.3%
- drug metabolized ([7]; 0.5 h): 20%
- Percent remaining of initial compound ([7]; 1 h): 122 ^d %
- decrease in cellular ATP content ([8]; H4IIE cells, 300 μM): ~35%
- ATP TC50 ([8]; H4IIE cells, 24 h): >300 µM
- Cell number TC50 ([8]; H4IIE cells, 24 h): >300 µM
- MTT TC50 ([8]; H4IIE cells, 24 h): >300 µM
- MemTox TC50 ([8]; H4IIE cells, 24 h): >300 µM
- Total GSH TC50 ([8]; H4IIE cells, 24 h): >300 µM
- TC50 for all general toxicity measures ([8]; H4IIE cells, 24 h, all assays): > 300 µM
- Membrane lipid peroxidation ([8]; H4IIE cells, measured as 8-isoprostane): 0
- therapeutic safety window (efficacy/toxicity ratio) ([8]; in vitro, HT22 EC50 vs CeeTox toxicity): 60–150 fold
- Half-life t1/2 [9]: < 10 min
- Half-life t1/2, calculated value in parentheses ([9]; mouse): 27 min
- Percent remaining of initial compound ([9]; mouse, 10 min): 17.2%
- Percent remaining of initial compound ([9]; mouse, 20 min): 19.8%
- Percent remaining of initial compound ([9]; mouse, 0.5 h): 10.0%
- Percent remaining of initial compound ([9]; mouse, 1 h): 13.8%
- drug metabolized ([9]; mouse, 1 h): 86%
- Half-life t1/2 [10]: 71 min
- Percent remaining of initial compound ([10]; 10 min): 56.2%
- Percent remaining of initial compound ([10]; 20 min): 65.5%
- Percent remaining of initial compound ([10]; 0.5 h): 54.5%
- Percent remaining of initial compound ([10]; 1 h): 47.6%
- drug metabolized ([10]; 1 h): approximately 50%
- EC50 [11]: 1 to 5 µM
- Half-life t1/2 [12]: 78 min
- Percent remaining of initial compound ([12]; 10 min): 57.7%
- Percent remaining of initial compound ([12]; 20 min): 39.7%
- Percent remaining of initial compound ([12]; 0.5 h): 46.9%
- Percent remaining of initial compound ([12]; 1 h): 49.1%
- drug metabolized ([12]; 1 h): approximately 50%
- interaction with PgP transporters [13]: low-level interaction
- % Control (compound + CSA) ([13]; MTT, H4IIE cells, with cyclosporin A): 83.4%
- % Control (compound) ([13]; MTT, H4IIE cells, without CSA): 100.3%
- % Difference ([13]; without vs with CSA): 16.9%
- half-life [14]: 60 to 78 min
- effect on IAA-induced ATP loss [15]: significantly attenuate IAA-induced ATP loss
- Mean no. of positive wells ([16]; TA989+S9, .001963 mg/ml): 2.33
- Mean no. of positive wells ([16]; TA989+S9, .003906 mg/ml): 1.33
- Mean no. of positive wells ([16]; TA989+S9, .007813 mg/ml): 5.00
- Mean no. of positive wells ([16]; TA989+S9, .015625 mg/ml): 3.00
- Mean no. of positive wells ([16]; TA989+S9, .03125 mg/ml): 4.00
- Mean no. of positive wells ([16]; TA989+S9, .0625 mg/ml): 2.33
- mutagenicity (Ames test outcome) ([16]; TA989, with or without S9, up to 0.0625 mg/ml (0.106 mM)): lack of mutagenicity; also recorded: not mutagenic
- Mean no. of positive wells ([16]; TA989−S9, .001963 mg/ml): 1.33
- Mean no. of positive wells ([16]; TA989−S9, .003906 mg/ml): 1.33
- Mean no. of positive wells ([16]; TA989−S9, .007813 mg/ml): 0.33
- Mean no. of positive wells ([16]; TA989−S9, .015625 mg/ml): 0.67
- Mean no. of positive wells ([16]; TA989−S9, .03125 mg/ml): 0.00
- Mean no. of positive wells ([16]; TA989−S9, .0625 mg/ml): 0.67

Molecule: C[C@]12CC[C@H]3[C@@H](CCC4=CC(=O)CC[C@@]43C)[C@@H]1CC[C@@H]2O [testosterone, reference compound]
- half-life ([14]; human): 10 to 32 min

Molecule: Nc1ccc2cc3ccccc3cc2c1 [2-aminoanthracene, reference compound]
- Mean no. of positive wells ([6]; TA100+S9, positive control): 48.00
- Mean no. of positive wells ([6]; TA100−S9, positive control): 48.00
- Mean no. of positive wells ([16]; TA989+S9, positive control): 48.00
- Mean no. of positive wells ([16]; TA989−S9, positive control): 36.00
